The source made the active and inactive calls. The calls are words filed in the database; no cut-off is given here. Where a SMILES comes first, the peptide text is derived from it. Bridges are numbered along the chain shown (N, C = ends).

For five molecules, Activity and minimal effective concentration results are on record in ChEMBL document CHEMBL1154416, “Haemophilus ducreyi is resistant to human antimicrobial peptides” (2007).

For assay [1], the system named is [Haemophilus] ducreyi. As to the kind of experiment: Bactericidal activity against Haemophilus ducreyi 35000HP assessed as survival at 0.2 ug/ml by antibacterial susceptibility test relative to control. The assay is classed as functional. The method in brief:
(§1)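 Viable bacteria counted by plating. Survival expressed as percentage of peptide-free control wells. Means ± standard errors of three independent assays; mixed-model analysis with Sidak adjustment, P<0.05.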

Assay [2] concerns [Haemophilus] ducreyi. Briefly: Bactericidal activity against Haemophilus ducreyi 35000HP assessed as survival at 2 ug/ml by antibacterial susceptibility test relative to control. Format: functional, organism-based. Summed up: as §1
Assay [3] has as its system [Haemophilus] ducreyi. Briefly: Bactericidal activity against Haemophilus ducreyi 35000HP assessed as survival at 20 ug/ml by antibacterial susceptibility test relative to control. Format: functional, organism-based. Summed up: as §1
The test system of assay [4] is [Haemophilus] ducreyi. Briefly: Bactericidal activity against Haemophilus ducreyi CIP542 assessed as survival at 0.2 ug/ml by antibacterial susceptibility test relative to control. Format: functional. The method in brief: as §1
The test system of assay [5] is [Haemophilus] ducreyi. Briefly: Bactericidal activity against Haemophilus ducreyi CIP542 assessed as survival at 20 ug/ml by antibacterial susceptibility test relative to control. Format: functional, organism-based. The method in brief:
as §1

For assay [6], the system named is Escherichia coli. As to the kind of experiment: Bactericidal activity against Escherichia coli ML35 assessed as survival at 20 ug/ml relative to control. The assay is classed as functional. Summed up: as §1
For assay [7], the system named is [Haemophilus] ducreyi. Briefly: Bactericidal activity against Haemophilus ducreyi 35000HP assessed as survival at 2 ug/ml relative to control. Format: functional. The method in brief:
as §1

Assay [8] has as its system Escherichia coli. As to the kind of experiment: Bactericidal activity against Escherichia coli ML35 after 48 to 72 hrs by radial diffusion assay. Format: functional. As to conditions: read-out: MEC. The method in brief:
(§2)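 Radial diffusion assay with salts omitted from the agarose underlay. Activity units are taken from inhibition zones around peptide-loaded wells. MEC is the x intercept of the best-fit line of activity against peptide concentration. Where fewer than two concentrations were active, MEC is recorded as >158 μg/ml, the assay's upper limit. Values are means of three independent assays, each run in duplicate.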

Assay [9] concerns [Haemophilus] ducreyi. Briefly: Bactericidal activity against Haemophilus ducreyi 35000HP after 48 to 72 hrs by radial diffusion assay. The assay is classed as functional. To be noted: read-out: MEC. Summed up:
as §2

Assay [10] concerns [Haemophilus] ducreyi. As to the kind of experiment: Bactericidal activity against Haemophilus ducreyi CIP542 after 48 to 72 hrs by radial diffusion assay. Format: functional. To be noted: read-out: MEC. The method in brief: as §2
Assay [11] relates to [Haemophilus] ducreyi. Briefly: Bactericidal activity against Haemophilus ducreyi 35000HP assessed as survival at 2 ug/ml by tenfold serial dilution assay relative to control. The assay is classed as functional. The method in brief:
(§3)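 Mid-log-phase cells were suspended in 10 mM sodium phosphate (pH 7.4) with 1% brain-heart infusion broth and exposed to peptide dilutions for 1 h, at 33°C for H. ducreyi or 37°C for E. coli. Survivors were counted by plating, and survival was expressed as a percent of peptide-free control wells. Values are means of three independent assays.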

Assay [12] relates to Escherichia coli. Briefly: Bactericidal activity against Escherichia coli ML35 assessed as survival at 2 ug/ml by tenfold serial dilution assay relative to control. Format: functional. The method in brief:
as §3

The test system of assay [13] is [Haemophilus] ducreyi. Briefly: Bactericidal activity against Haemophilus ducreyi 35000HP assessed as survival at 0.5 ug/ml by twofold serial dilution assay relative to control. Format: functional. Summed up: as §3
Assay [14] has as its system Escherichia coli. As to the kind of experiment: Bactericidal activity against Escherichia coli ML35 assessed as survival at 0.5 ug/ml by twofold serial dilution assay relative to control. Format: functional. Summed up:
as §3

In the case of `CC[C@H](C)[C@@H]1NC(=O)[C@H](CCCNC(=N)N)NC(=O)[C@H](Cc2ccc(O)cc2)NC(=O)[C@H](CCC(=O)O)NC(=O)[C@H](CCC(N)=O)NC(=O)[C@H](CO)NC(=O)[C@H](CCCNC(=N)N)NC(=O)[C@@H]2CSSC[C@@H](C(=O)N[C@@H](CC(C)C)C(=O)N[C@@H](CCCNC(=N)N)C(=O)N[C@@H](CCCCN)C(=O)O)NC(=O)[C@@H]3NC(=O)[C@H](C)NC(=O)[C@H](Cc4ccc(O)cc4)NC(=O)[C@H]([C@@H](C)O)NC(=O)[C@H](CC(N)=O)NC(=O)[C@H]4CCCN4C(=O)[C@H](CSSC[C@H](NC(=O)[C@H](CCCNC(=N)N)NC(=O)[C@H](C)NC(=O)[C@H]([C@@H](C)O)NC(=O)CNC(=O)[C@H](Cc4ccc(O)cc4)NC(=O)CNC(=O)[C@@H](NC(=O)[C@@H](NC(=O)[C@H](CCCNC(=N)N)NC(=O)[C@H](CC(=O)O)NC(=O)[C@H](CC(C)C)NC(=O)[C@@H](N)CCC(=O)O)[C@@H](C)CC)CSS3)C(=O)N[C@@H](CCCNC(=N)N)C(=O)N[C@@H](CCCCN)C(=O)N[C@@H](CCCCN)C(=O)N2)NC(=O)[C@H](CCCNC(=N)N)NC(=O)CNC1=O`, the result in [Haemophilus] ducreyi [1], in [Haemophilus] ducreyi [2], in [Haemophilus] ducreyi [3], in [Haemophilus] ducreyi [4] and in assay [Haemophilus] ducreyi [5] was inactive.
`CC[C@H](C)[C@@H]1NC(=O)[C@@H]2CSSC[C@@H]3NC(=O)[C@H](Cc4ccccc4)NC(=O)[C@H](C)NC(=O)[C@H](Cc4c[nH]c5ccccc45)NC(=O)[C@H](CC(C)C)NC(=O)[C@H](CCCNC(=N)N)NC(=O)CNC(=O)[C@H](CCC(N)=O)NC(=O)[C@H](Cc4ccc(O)cc4)NC(=O)[C@H]([C@@H](C)CC)NC(=O)[C@H](CSSC[C@H](NC(=O)[C@H](Cc4ccc(O)cc4)NC(=O)[C@@H](N)CSSC[C@@H](C(=O)O)NC3=O)C(=O)N[C@@H](CCCNC(=N)N)C(=O)N[C@@H]([C@@H](C)CC)C(=O)N3CCC[C@H]3C(=O)N[C@@H](C)C(=O)N2)NC(=O)[C@H]([C@@H](C)O)NC(=O)CNC(=O)[C@H](Cc2ccc(O)cc2)NC(=O)[C@H](CCCNC(=N)N)NC(=O)[C@H](CCCNC(=N)N)NC(=O)[C@H](CCC(=O)O)NC(=O)CNC(=O)[C@H](C)NC1=O` (H-CYCRIPACIAGERRYGTCIYQGRLWAFCC-OH; disulfide 1-29, 3-18, 8-28): the Activity in the assay on Escherichia coli [6] is listed as 10%. The result in [Haemophilus] ducreyi [1], in assay [Haemophilus] ducreyi [2], in assay [Haemophilus] ducreyi [3], in [Haemophilus] ducreyi [4] and in assay [Haemophilus] ducreyi [5] was inactive.
Regarding `CC[C@H](C)[C@@H]1NC(=O)[C@H](CCCCN)NC(=O)[C@H]([C@@H](C)O)NC(=O)[C@H](Cc2ccccc2)NC(=O)[C@H]([C@@H](C)CC)NC(=O)[C@@H]2CCCN2C(=O)[C@@H]2CSSC[C@@H](C(=O)N[C@@H](CCCCN)C(=O)O)NC(=O)[C@@H]3CSSC[C@H](NC(=O)[C@H](CC(N)=O)NC(=O)[C@H](Cc4ccc(O)cc4)NC(=O)[C@H](Cc4cnc[nH]4)NC(=O)[C@@H](N)CC(=O)O)C(=O)N[C@@H](C(C)C)C(=O)N[C@@H](CO)C(=O)N[C@@H](CO)C(=O)NCC(=O)NCC(=O)N[C@@H](CCC(N)=O)C(=O)N[C@@H](CSSC[C@H](NC(=O)[C@H]([C@@H](C)O)NC(=O)CNC(=O)[C@H](CCC(N)=O)NC1=O)C(=O)N[C@@H](Cc1ccc(O)cc1)C(=O)N[C@@H](CCCNC(=N)N)C(=O)NCC(=O)N[C@@H](CCCCN)C(=O)N[C@@H](C)C(=O)N[C@@H](CCCCN)C(=O)N3)C(=O)N[C@@H](CC(C)C)C(=O)N[C@@H](Cc1ccc(O)cc1)C(=O)N[C@@H](CO)C(=O)N[C@@H](C)C(=O)N2` (H-DHYNCVSSGGQCLYSACPIFTKIQGTCYRGKAKCCK-OH; disulfide 5-34, 12-27, 17-35), the result in [Haemophilus] ducreyi [1], in assay [Haemophilus] ducreyi [2], in assay [Haemophilus] ducreyi [3], in assay [Haemophilus] ducreyi [4] and in assay [Haemophilus] ducreyi [5] was inactive.
Take `CC[C@H](C)[C@@H]1NC(=O)[C@H](CCCNC(=N)N)NC(=O)[C@H](Cc2ccc(O)cc2)NC(=O)[C@H](CCC(=O)O)NC(=O)[C@H](CCC(N)=O)NC(=O)[C@H](CO)NC(=O)[C@H](CCCNC(=N)N)NC(=O)[C@@H]2CSSC[C@@H](C(=O)N[C@@H](CC(C)C)C(=O)N[C@@H](CCCNC(=N)N)C(=O)N[C@@H](CCCCN)C(=O)O)NC(=O)[C@@H]3CSSC[C@H](NC(=O)[C@@H](NC(=O)[C@H](CCCNC(=N)N)NC(=O)[C@H](CC(=O)O)NC(=O)[C@H](CC(C)C)NC(=O)[C@@H](N)CCC(=O)O)[C@@H](C)CC)C(=O)NCC(=O)N[C@@H](Cc4ccc(O)cc4)C(=O)NCC(=O)N[C@@H]([C@@H](C)O)C(=O)N[C@@H](C)C(=O)N[C@@H](CCCNC(=N)N)C(=O)N[C@@H](CSSC[C@H](NC(=O)[C@H](CCCNC(=N)N)NC(=O)CNC1=O)C(=O)N1CCC[C@H]1C(=O)N[C@@H](CC(N)=O)C(=O)N[C@@H]([C@@H](C)O)C(=O)N[C@@H](Cc1ccc(O)cc1)C(=O)N[C@@H](C)C(=O)N3)C(=O)N[C@@H](CCCNC(=N)N)C(=O)N[C@@H](CCCCN)C(=O)N[C@@H](CCCCN)C(=O)N2` (H-ELDRICGYGTARCRKKCRSQEYRIGRCPNTYACCLRK-OH; disulfide 6-33, 13-27, 17-34): the Activity with Escherichia coli [6] was below 7%; in [Haemophilus] ducreyi [7] it was above 84%. Also, the values for the minimal effective concentration (in the assay on Escherichia coli [8]; in assay [Haemophilus] ducreyi [9]; in [Haemophilus] ducreyi [10]) were 12.6 µg/mL, above 158 µg/mL and above 158 µg/mL, respectively.
`CC[C@H](C)[C@H](NC(=O)[C@H](CCCCN)NC(=O)[C@H](CCC(=O)O)NC(=O)[C@H](CCCCN)NC(=O)[C@H](CO)NC(=O)[C@H](CCCCN)NC(=O)[C@H](CCCNC(=N)N)NC(=O)[C@H](Cc1ccccc1)NC(=O)[C@H](Cc1ccccc1)NC(=O)[C@H](CC(=O)O)NC(=O)CNC(=O)[C@H](CC(C)C)NC(=O)[C@@H](N)CC(C)C)C(=O)NCC(=O)N[C@@H](CCCCN)C(=O)N[C@@H](CCC(=O)O)C(=O)N[C@@H](Cc1ccccc1)C(=O)N[C@@H](CCCCN)C(=O)N[C@@H](CCCNC(=N)N)C(=O)N[C@H](C(=O)N[C@H](C(=O)N[C@@H](CCC(N)=O)C(=O)N[C@@H](CCCNC(=N)N)C(=O)N[C@H](C(=O)N[C@@H](CCCCN)C(=O)N[C@@H](CC(=O)O)C(=O)N[C@@H](Cc1ccccc1)C(=O)N[C@@H](CC(C)C)C(=O)N[C@@H](CCCNC(=N)N)C(=O)N[C@@H](CC(N)=O)C(=O)N[C@@H](CC(C)C)C(=O)N[C@H](C(=O)N1CCC[C@H]1C(=O)N[C@@H](CCCNC(=N)N)C(=O)N[C@H](C(=O)N[C@@H](CCC(=O)O)C(=O)N[C@@H](CO)C(=O)O)[C@@H](C)O)C(C)C)[C@@H](C)CC)C(C)C)[C@@H](C)CC` [CATHELICIDIN]: the Activity in [Haemophilus] ducreyi [11] is recorded as 16%; in the assay with Escherichia coli [12], 5%; in [Haemophilus] ducreyi [13], 43%; with Escherichia coli [14] it was 3%. Besides, the result in assay [Haemophilus] ducreyi [1], in assay [Haemophilus] ducreyi [2], in [Haemophilus] ducreyi [3], in assay [Haemophilus] ducreyi [4] and in assay [Haemophilus] ducreyi [5] was inactive. The figures for the minimal effective concentration (with Escherichia coli [8]; in assay [Haemophilus] ducreyi [9]; in assay [Haemophilus] ducreyi [10]) were 6.2 µg/mL, above 158 µg/mL and above 158 µg/mL, respectively.
